pEC50: −log10 of the molar value. Calls of active or inactive are those of the source. The calls are words filed in the database; no cut-off is given here.
Columns and labels:
MT2 [1] = experiment: Antiviral activity against HIV-1(HTLV-III B) in MT-2 cells; Not active uM concentration; type: functional, cell-based; settings: Homo sapiens
Summary of the method: (§1)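 MT-2 cells, 1 × 10⁴ per well in triplicate wells, infected with HIV-1 (HTLV-III) at MOI 0.5 TCID₅₀/cell, then given serial drug dilutions. MTT added after 7 days. Antiviral effect taken from A₅₇₀ of infected cells compared with A₅₇₀ of uninfected drug-free cells. Concentrations tested up to 100 μM.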

CCRF-CEM = experiment: Tested in vitro for anticancer activity against replication of human CCRF-CEM lymphoblastic cell line after 72 hr incubation; type: functional; settings: read-out: ED50 (the source's name)
Summary of the method: (§2)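 Suspension cultures at 37 °C, 5% CO₂. L1210, P388 and S-180 were grown in Fisher's medium and CCRF-CEM in RPMI 1640, each with 10% horse serum. Exponentially growing cells at 2 × 10⁴ cells/mL were exposed to various concentrations and counted at 24, 48 and 72 h. ED₅₀ for 50% growth inhibition at 72 h was estimated from dose-response curves, ≥2 independent experiments.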

L1210 = experiment: Tested in vitro for anticancer activity against replication of murine leukemia L1210 cell line after 72 hr incubation; type: functional; settings: Mus musculus, L1210, 72 h; read-out: ED50 (the source's name); summary of the method: as §2
[2] = Tested in vitro for anticancer activity against replication of murine Sarcoma 180 cell line after 72 h incubation; type: functional; settings: Mus musculus, 180, 72 h; read-out: ED50 (the source's name); summary of the method: as §2
P388 = experiment: Tested in vitro for anticancer activity against replication of murine leukemia P388 cell line after 72 hr incubation; type: functional; settings: Mus musculus, P388, 72 h; read-out: ED50 (the source's name); summary of the method: as §2
[3] = system: Thymidine kinase (Human herpesvirus 2); experiment: Antiviral activity against thymidine kinase from Herpes simplex virus type-2 (333 Strain) infected HeLa (Bu-25-TK-) cells at 500 uM concentration
[4] = molecular target: T1, Thymidine kinase, cytosolic (Homo sapiens) (UniProt P04183); experiment: […] thymidine kinase activity from K562 mammalian cells at 500 uM concentration; type: cell-based
T1 sequence (whole entry): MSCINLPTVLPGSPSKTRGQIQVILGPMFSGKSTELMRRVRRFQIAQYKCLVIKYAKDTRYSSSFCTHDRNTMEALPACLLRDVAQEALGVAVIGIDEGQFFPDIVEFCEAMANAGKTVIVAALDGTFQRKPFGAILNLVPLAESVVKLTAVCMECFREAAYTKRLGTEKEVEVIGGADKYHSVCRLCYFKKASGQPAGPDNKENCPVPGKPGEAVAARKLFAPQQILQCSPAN

[5] = system: Thymidine kinase (Human herpesvirus 1); experiment: Antiviral activity against thymidine kinase from Herpes simplex virus type-1 (KOS Strain) infected HeLa (Bu-25-TK-) cells at 500 uM concentration
MT2 [6] = experiment: Antiviral activity against HIV-1(HTLV-III B) in MT-2 cells at 100 uM; Not active up to 100 uM concentration; type: functional, cell-based; settings: Homo sapiens; summary of the method: as §1

SMILES	inhibition (MT2 [1])	pEC50 (CCRF-CEM)	pEC50 (L1210)	pEC50 [2]	pEC50 (P388)	inhibition [3]	inhibition [4]	inhibition [5]	inhibition (MT2 [6])
Cc1cn([C@@H]2O[C@H](CO)[C@@H](CN=[N+]=[N-])[C@@H]2O)c(=O)[nH]c1=O	inactive	< 4.00	5.00	< 4.00	< 4.00				
Cc1cn([C@@H]2O[C@H](CO)[C@@H](CO)[C@@H]2O)c(=O)[nH]c1=O		< 4.00	< 4.00	< 4.00	< 4.00	6.9%	0.7%	11.7%	
Cc1cn([C@@H]2O[C@H](CO)[C@@H](CF)[C@@H]2O)c(=O)[nH]c1=O	inactive	< 4.00	< 4.00	< 4.00	< 4.00	10.9%	7.1%	13.8%	
Cc1cn([C@@H]2O[C@H](CO)[C@@H](CN=[N+]=[N-])[C@H]2O)c(=O)[nH]c1=O	inactive	< 4.00	< 4.00	< 4.00	< 4.00				
Cc1cn([C@H]2C[C@H](CN)[C@@H](CO)O2)c(=O)[nH]c1=O		< 4.00	< 4.00	< 4.00	< 4.00				
Cc1cn([C@H]2C[C@H](CF)[C@@H](CO)O2)c(=O)[nH]c1=O		< 4.00	< 4.00	< 4.00	< 4.00	4%	5.4%	85.2%	inactive
Cc1cn([C@H]2C[C@H](CO)[C@@H](CO)O2)c(=O)[nH]c1=O		6.00	4.30	5.00	5.30	0%	3%	59.1%	
Cc1cn([C@H]2C[C@H](CN=[N+]=[N-])[C@@H](CO)O2)c(=O)[nH]c1=O	inactive	< 4.00	< 4.00	< 4.00	< 4.00				
Cc1cn([C@@H]2O[C@H](CO)[C@@H](CN)[C@@H]2O)c(=O)[nH]c1=O		< 4.00	< 4.00	< 4.00	< 4.00				
Cc1cn([C@@H]2O[C@H](CO)[C@@H](O)[C@@H]2O)c(=O)[nH]c1=O							5%		
Cc1cn([C@@H]2O[C@H](CO)[C@@H](CF)[C@H]2O)c(=O)[nH]c1=O		< 4.00	< 4.00	< 4.00	< 4.00	4.9%	2.5%	7%	inactive
Cc1cn([C@@H]2O[C@H](CO)[C@@H](CO)[C@H]2O)c(=O)[nH]c1=O		< 4.00	< 4.00	< 4.00	< 4.00	0%	3%	2.6%	
Cc1cn([C@@H]2O[C@H](CO)[C@@H](CN)[C@H]2O)c(=O)[nH]c1=O		< 4.00	< 4.00	< 4.00	< 4.00				
